Experimental data published in ChEMBL document CHEMBL1148290, “Synthesis of flexible sulfur-containing heteroarotinoids that induce apoptosis and reactive oxygen species with discrimination between malignant and benign cells” (2004).

Tests used:
Assay type in all cases: functional
[1] = system: Caov-3 cell line; experiment: Potency of compound was determined from ability to inhibit the growth of ovarian carcinoma cell line Caov-3
Method in brief: (§1)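 Cells seeded at 1000 cells/well; next day retinoids added from DMSO stocks (DMSO ≤0.01% final; solvent-only controls) to final 1, 4, 7 and 10 μM, handled under subdued light. After 3 days, living cells quantitated by MTS/PMS reduction read at OD490 in linear range (0.1–0.6); triplicate wells averaged, percent growth inhibition calculated versus solvent controls.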

[2] = system: SK-OV-3; experiment: Potency of compound was determined from ability to inhibit the growth of ovarian carcinoma SK-OV-3 cell line; method in brief: as §1
[3] = system: Caov-3 cell line; experiment: Efficacy is growth inhibition activity at 10 uM concentration relative to the maximum activity observed for 4-HPR with Caov-3 cell line; method in brief: as §1
[4] = system: OVCAR-3; experiment: Potency of compound was determined from ability to inhibit the growth of ovarian carcinoma OVCAR-3 cell line; method in brief: as §1
[5] = system: OVCAR-3; experiment: Efficacy is growth inhibition activity at 10 uM concentration relative to the maximum activity observed for 4-HPR with OVCAR-3 cell line; method in brief: as §1
[6] = system: SK-OV-3; experiment: Efficacy is growth inhibition activity at 10 uM concentration relative to the maximum activity observed for 4-HPR with SK-OV-3 cell line; method in brief: as §1

SMILES	Potency [1]	Potency [2]	Efficacy [3]	Potency [4]	Efficacy [5]	Efficacy [6]
CCOC(=O)c1ccc(NC(=O)Nc2ccc3c(c2)C(C)(C)CC(C)(C)S3)cc1	7 µM	4.1 µM	63.7%	3.9 µM	160.4%	71.8%
Cc1cc2c(cc1/N=C(\S)Nc1ccc(S(N)(=O)=O)cc1)C(C)(C)CC(C)(C)S2	0.9 µM	6.9 µM	30.3%	4.4 µM	90%	67.7%
CCOC(=O)c1ccc(NC(=O)Nc2cc3c(cc2C)SC(C)(C)CC3(C)C)cc1	10.2 µM	7.2 µM	54.9%	4.7 µM	107%	75.7%
CC1(C)CC(C)(C)c2cc(N/C(S)=N/c3ccc(S(N)(=O)=O)cc3)ccc2S1	7 µM	7.8 µM	16.7%	4.4 µM	74.1%	50.5%
CCOC(=O)c1ccc(N/C(S)=N/c2ccc3c(c2)C(C)(C)CC(C)(C)S3)cc1	4.6 µM	3.9 µM	38.1%	3.9 µM	133.8%	64.9%
CCOC(=O)c1ccc(N/C(S)=N/c2cc3c(cc2C)SC(C)(C)CC3(C)C)cc1	4 µM	4.4 µM	37.4%	4.4 µM	114.4%	85.4%
Cc1cc([N+](=O)[O-])ccc1/N=C(\S)Nc1ccc2c(c1)C(C)(C)CC(C)(C)S2	7.4 µM	3.9 µM	52.1%	3.7 µM	149.5%	78.4%
CC1=C(/C=C/C(C)=C/C=C/C(C)=C/C(=O)Nc2ccc(O)cc2)C(C)(C)CCC1 [FENRETINIDE]	3.7 µM	8.2 µM	100%	6.9 µM	100%	100%
CC1(C)CC(C)(C)c2cc(NC(=S)Nc3ccc([N+](=O)[O-])cc3)ccc2S1 [SHETA-2]	3.7 µM	0.2 µM	89.2%	1 µM	155.2%	69.1%
